Measurements as given in ChEMBL document CHEMBL5365494, “Bis-6-amidino-benzothiazole Derivative that Cures Experimental Stage 1 African Trypanosomiasis with a Single Dose” (J Med Chem, 2023).
Calls of active or inactive are those of the source. The rule behind the calls is not given here.

Tests used:
[1] = Cytotoxicity against rat L6 cells assessed as cell growth inhibition incubated for 6 days by resazurin dye based assay; assay type: toxicity
Procedure, shortened: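 Rat L6 myoblasts seeded at 1×10⁴ mL⁻¹ in RPMI-1640 with a range of compound concentrations, 6 days at 37 °C; resazurin added, 6 h further, fluorescence ex 545/em 590 nm.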

Trypanosoma brucei [2] = assay: Antitrypanosomal activity against blood stream form of Trypanosoma brucei 221a variant assessed as parasite growth inhibition at 0.3 nM preincubated for 24 hrs followed by subculturing with fresh medium with compounds and measured after 6 days by resazurin dye based fluorescence analysis; assay type: functional, organism-based; conditions: time 7.0 day
Procedure, shortened: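 Bloodstream-form T. brucei seeded in flasks at 10^5 mL^-1 with a range of compound concentrations. Every 24 h parasites were sub-cultured back to 10^5 mL^-1 in continued compound presence, through day 10. Growth reported as cumulative parasite number. In a washout arm, parasites were exposed for 3 days, moved to compound-free medium and followed for 12 days.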

[3] = Apparent permeability across apical to basolateral side in MDCK-MDR1 cells at 10 uM measured for 60 mins by LC-MS/MS analysis; assay type: ADME, cell-based, Canis lupus familiaris; conditions: dog
Procedure, shortened: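 MDCKII-hMDR1 monolayers on inserts, compound 10 μM (1% DMSO) in duplicate, 60 min at 37 °C, bidirectional, with and without elacridar 2 μM. Amprenavir as P-gp control, Lucifer yellow for monolayer integrity; compound quantified by LC–MS/MS.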

[4] = Toxicity in BALB/c mouse infected with bioluminescent Trypanosoma brucei brucei GVR35-VSL2 expressing red-shifted luciferase assessed as lack of activity in animal at 0.25 to 20 mg/kg, ip administered once daily for 4 days; assay type: organism-based; conditions: in vivo, 96 h, dose 0.25-20 mg/kg, time 4 day
Procedure, shortened: (§1)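 Infected BALB/c mice (bioluminescent T. brucei, 30,000 parasites) dosed i.p. or orally once daily for 4 days starting day 4 post-infection; observed for piloerection, hunching, shaking, lack of activity and body weight change.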

[5] = Toxicity in BALB/c mouse infected with bioluminescent Trypanosoma brucei brucei GVR35-VSL2 expressing red-shifted luciferase assessed as body weight loss at 20 mg/kg, ip administered once daily for 4 days; assay type: organism-based; conditions: in vivo, 96 h, time 4 day; procedure, shortened: as §1
[6] = system: Trypanosoma brucei brucei; assay: Antitrypanosomal activity against stage-1 bioluminescent Trypanosoma brucei brucei GVR35-VSL2 expressing red-shifted luciferase infected in BALB/c mouse assessed as reduction in parasite growth at 2 mg/kg, ip administered as single dose for 1 day starting from 4 days post infection by luciferase based bioluminescence assay; assay type: functional, organism-based
Procedure, shortened: (§2)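 BALB/c mice infected with 30,000 bioluminescent bloodstream-form T. brucei; dosing i.p. or oral from 4 days post-infection, single or once daily for 4 days. Monitored by in vivo imaging after i.p. d-luciferin 150 mg kg⁻¹ under isoflurane, with total body flux from dorsal plus ventral images. Cure required negativity by both in vivo and ex vivo imaging.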

[7] = system: Trypanosoma brucei brucei; assay: Antitrypanosomal activity against stage-2 bioluminescent Trypanosoma brucei brucei GVR35-VSL2 expressing red-shifted luciferase infected in CD-1 mouse assessed as reduction in parasite growth at 10 to 20 mg/kg, ip administered daily for 3 days starting from 13 days post infection by bioluminescence based assay; assay type: functional, organism-based; conditions: dose 10-20 mg/kg, time 3.0 day
Trypanosoma brucei [8] = assay: Induction of tetracycline dependent drug resistant in Trypanosoma brucei MiTat 1.2, clone 221a assessed as outgrowth of resistant parasites at 1 to 2 ng/ml measured for 10 days; assay type: functional; conditions: dose 1-2 ng/ml, time 10.0 day
[9] = Drug localization in lysosomes of Trypanosoma brucei bloodstream form assessed as colocalization at 10 ug/ml incubated upto 180 mins by LysoTrack dye based fluorescence microscopy; assay type: ADME, subcellular, Lysosome; conditions: 3 h, dose 10 µg/ml
Procedure, shortened: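 Parasites pre-loaded with 100 nM LysoTracker for 45 min, washed, then exposed to compound 10 μg mL⁻¹; aliquots fixed in 4% PFA at each timepoint, DAPI-mounted, imaged by fluorescence microscopy.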

[10] = Drug uptake in blood stream form of Trypanosoma brucei at 10 ug/ml incubated for 6 hrs in presence of bafilomycin Al by fluorescence microscopy; assay type: ADME, tissue-based; conditions: dose 10 µg/ml
Procedure, shortened: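 Bloodstream-form T. brucei incubated 6 h with compound 10 μg mL⁻¹ with or without 8 nM BafA1, then imaged by fluorescence microscopy.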

[11] = Drug localization in endosome of Trypanosoma brucei bloodstream form at 10 ug/ml measured after 6 hrs in presence of bafilomycin Al by TbCatL antibody based immunofluorescence microscopy; assay type: ADME, subcellular; conditions: dose 10 µg/ml
Procedure, shortened: (§3)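 Parasites exposed to compound 10 μg mL⁻¹ for 6 h, with or without BafA1 8 nM; fixed 4% PFA, permeabilized 0.1% Triton X-100, blocked 1% BSA, rabbit anti-TbCatL 1:200 overnight at 4 °C, then Alexa 488 anti-rabbit 2 μg mL⁻¹ 1 h at 37 °C; fluorescence microscopy.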

[12] = Toxicity in BALB/c mouse infected with bioluminescent Trypanosoma brucei brucei GVR35-VSL2 expressing red-shifted luciferase assessed as piloerection in animal at 20 mg/kg, po administered once daily for 4 days; assay type: organism-based; conditions: in vivo, 96 h, time 4 day; procedure, shortened: as §1
[13] = Toxicity in BALB/c mouse infected with bioluminescent Trypanosoma brucei brucei GVR35-VSL2 expressing red-shifted luciferase assessed as hunching in animal at 20 mg/kg, po administered once daily for 4 days; assay type: organism-based; conditions: in vivo, 96 h, time 4 day; procedure, shortened: as §1
[14] = system: Trypanosoma brucei brucei; assay: Antitrypanosomal activity against stage-1 bioluminescent Trypanosoma brucei brucei GVR35-VSL2 expressing red-shifted luciferase infected in BALB/c mouse assessed as parasite killing by measuring reduction in bioluminescent signal at 20 mg/kg, ip administered as single dose starting from 4 days post infection and measured on 3 to 7 days by luciferase based bioluminescence assay; assay type: functional, organism-based; conditions: time 3-7 day; procedure, shortened: as §2
Trypanosoma brucei [15] = assay: Resistant development in Trypanosoma brucei harboring aqp null mutants assessed as fold reduction in sensitivity incubated for 48 hrs by resazurin dye based analysis relative to control; assay type: functional
Procedure, shortened: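 Tbaqp null mutant bloodstream lines tested in the 48 h resazurin microtiter assay: 2.5×10^4 parasites mL^-1 at 37 °C, then 16 h with resazurin and fluorescence read-out. EC50 found for each line in triplicate.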

[16] = Drug localization in lysosomes of Trypanosoma brucei bloodstream form at 10 ug/ml measured after 6 hrs by TbCatL antibody based immunofluorescence microscopy; assay type: ADME, subcellular, Lysosome; conditions: dose 10 µg/ml; procedure, shortened: as §3

CS(=O)(=O)O.CS(=O)(=O)O.N=C(N)c1ccc2nc(C3CCC(c4nc5ccc(C(=N)N)cc5s4)CC3)sc2c1 (stereo unspecified)
EC50 at 6 days [1]: 13.4 µM
Activity (Trypanosoma brucei [2]): Active
Papp A→B at 1 h, 10 µM [3]: < 0.1 ×10⁻⁶ cm/s
Activity [4]: Non-Toxic
Activity [5]: < 10%
Activity [6]: inactive
Activity [7]: inactive
Activity (Trypanosoma brucei [8]): inactive
Drug uptake [9]: Active
Drug uptake [10]: Not Active
Drug uptake [11]: Not Active
Activity [12]: Non-Toxic
Activity [13]: Non-Toxic
Activity [14]: Active
fold change (FC) (Trypanosoma brucei [15]): 1.3
Drug uptake [16]: Active
